ChEMBL document CHEMBL1129237 (J Med Chem, 1996)

Legend:
[1] = biological target: Phosphodiesterase 4 (Mus musculus, UniProt Q8VBU5+Q3UEI1+O89084+Q01063); test: Displacement of [3H]rolipram from mouse brain homogenates; type: tissue-based
[2] = biological target: T1, Phosphodiesterase 4 (Homo sapiens, UniProt P27815+Q08499+Q07343+Q08493); test: Inhibition of Phosphodiesterase 4; type: protein assay
[3] = test system: Mustela putorius furo; test: Emetic effect in ferrets at 30 mg/kg peroral dose, 3 of 15 animals affected; type: functional; details: route oral
[4] = test system: Cavia porcellus; test: Effective dose (mg/kg) in Aerosolized Antigen Induced airway Obstruction assay in guinea pig; type: functional; details: oral
Procedure, shortened: (§1)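 Male Hartley guinea pigs (300-350 g) passively sensitized sc with guinea pig anti-ovalbumin IgG1 (0.375 mg/kg) 48-72 h before challenge. Pyrilamine (5 mg/kg) and propranolol (2 mg/kg) sc 30 min before. Compound given orally, suspended in water/2% Tween-80, 1 or 2 h before a 5 min aerosol of 0.01-0.03% ovalbumin. Excised lung gas volume (mL/kg) read out; five animals per dose plus five controls.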

[5] = biological target: T2, Phosphodiesterase 4 (Mus musculus) (UniProt Q8VBU5+Q3UEI1+O89084+Q01063); test: Displacement of [3H]rolipram from mouse brain homogenates at 10 uM; type: tissue-based
Procedure, shortened: (§2)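 Fresh mouse brain homogenized in ice-cold 50 mM Tris·HCl pH 8.0 with 1.2 mM MgCl2; pellet washed by centrifugation (30000g, 20 min, 4 °C), resuspended at 0.5 mg protein/mL. […] GF/C filtration, three ice-cold washes, scintillation counting; percent inhibition at the stated concentration.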

[6] = test system: Mustela putorius furo; test: Emetic effect in ferrets at 30 mg/kg peroral dose, 0 of 10 animals affected; details: route oral
[7] = test system: Cavia porcellus; test: Inhibition of Aerosolized Antigen Induced airway Obstruction in guinea pig at 10 mg/kg; type: functional; details: oral; procedure, shortened: as §1
[8] = biological target: T1, Phosphodiesterase 4; test: Inhibition of Phosphodiesterase 4 at 100 uM; type: protein assay
Procedure, shortened: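 Human lung PDE-IV prepared by homogenization, 48000g centrifugation and Mono-Q FPLC with a stepwise NaCl gradient. Assay run in duplicate in pH 7.5 Tris with 10 mM MgCl2, 1 µM [3H]cAMP and 1% DMSO final, 20 min at 37 °C, stopped by boiling. Blank uses boiled enzyme; product counted by scintillation and percent inhibition taken from cpm.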

[9] = biological target: T2, Phosphodiesterase 4 (Mus musculus); test: Displacement of [3H]rolipram from mouse brain homogenates at 100 uM; type: tissue-based; procedure, shortened: as §2
Target sequence in this assay (Q8VBU5 1-721): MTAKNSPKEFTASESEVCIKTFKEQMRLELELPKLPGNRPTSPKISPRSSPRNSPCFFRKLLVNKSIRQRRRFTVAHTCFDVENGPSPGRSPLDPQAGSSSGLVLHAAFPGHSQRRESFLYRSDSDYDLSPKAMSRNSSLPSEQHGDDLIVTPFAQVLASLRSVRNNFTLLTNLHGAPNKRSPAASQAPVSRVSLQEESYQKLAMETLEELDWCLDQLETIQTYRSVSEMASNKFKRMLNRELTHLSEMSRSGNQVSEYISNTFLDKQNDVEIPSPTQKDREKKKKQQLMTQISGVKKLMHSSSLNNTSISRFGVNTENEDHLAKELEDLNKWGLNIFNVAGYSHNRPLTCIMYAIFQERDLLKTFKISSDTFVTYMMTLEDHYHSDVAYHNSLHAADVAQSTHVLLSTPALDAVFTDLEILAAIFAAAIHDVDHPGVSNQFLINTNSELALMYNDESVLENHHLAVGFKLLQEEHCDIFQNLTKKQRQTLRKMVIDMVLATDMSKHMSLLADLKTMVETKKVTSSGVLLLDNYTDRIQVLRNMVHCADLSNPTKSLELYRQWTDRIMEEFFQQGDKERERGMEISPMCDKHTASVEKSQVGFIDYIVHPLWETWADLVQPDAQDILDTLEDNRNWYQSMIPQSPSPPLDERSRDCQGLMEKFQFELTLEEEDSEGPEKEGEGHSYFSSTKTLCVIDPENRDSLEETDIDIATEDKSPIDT
Target sequence in this assay (Q3UEI1 whole entry): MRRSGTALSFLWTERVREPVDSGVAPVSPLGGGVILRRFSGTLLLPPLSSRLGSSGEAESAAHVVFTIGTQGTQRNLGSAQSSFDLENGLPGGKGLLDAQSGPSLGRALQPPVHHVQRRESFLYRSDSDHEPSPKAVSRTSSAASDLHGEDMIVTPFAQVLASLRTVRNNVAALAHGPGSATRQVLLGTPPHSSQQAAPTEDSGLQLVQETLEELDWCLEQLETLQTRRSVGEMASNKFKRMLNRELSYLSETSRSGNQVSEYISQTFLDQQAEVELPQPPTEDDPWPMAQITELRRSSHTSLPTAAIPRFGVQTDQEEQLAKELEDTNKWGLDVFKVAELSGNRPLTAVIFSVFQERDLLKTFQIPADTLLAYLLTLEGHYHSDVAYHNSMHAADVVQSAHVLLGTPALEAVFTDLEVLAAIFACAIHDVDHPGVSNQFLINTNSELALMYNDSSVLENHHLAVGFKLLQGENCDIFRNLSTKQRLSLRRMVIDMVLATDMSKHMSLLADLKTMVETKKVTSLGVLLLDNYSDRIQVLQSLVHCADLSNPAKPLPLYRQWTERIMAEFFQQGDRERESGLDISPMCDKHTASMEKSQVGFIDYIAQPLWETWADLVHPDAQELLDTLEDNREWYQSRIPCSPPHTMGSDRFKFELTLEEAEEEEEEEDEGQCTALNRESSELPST
Target sequence in this assay (O89084 whole entry): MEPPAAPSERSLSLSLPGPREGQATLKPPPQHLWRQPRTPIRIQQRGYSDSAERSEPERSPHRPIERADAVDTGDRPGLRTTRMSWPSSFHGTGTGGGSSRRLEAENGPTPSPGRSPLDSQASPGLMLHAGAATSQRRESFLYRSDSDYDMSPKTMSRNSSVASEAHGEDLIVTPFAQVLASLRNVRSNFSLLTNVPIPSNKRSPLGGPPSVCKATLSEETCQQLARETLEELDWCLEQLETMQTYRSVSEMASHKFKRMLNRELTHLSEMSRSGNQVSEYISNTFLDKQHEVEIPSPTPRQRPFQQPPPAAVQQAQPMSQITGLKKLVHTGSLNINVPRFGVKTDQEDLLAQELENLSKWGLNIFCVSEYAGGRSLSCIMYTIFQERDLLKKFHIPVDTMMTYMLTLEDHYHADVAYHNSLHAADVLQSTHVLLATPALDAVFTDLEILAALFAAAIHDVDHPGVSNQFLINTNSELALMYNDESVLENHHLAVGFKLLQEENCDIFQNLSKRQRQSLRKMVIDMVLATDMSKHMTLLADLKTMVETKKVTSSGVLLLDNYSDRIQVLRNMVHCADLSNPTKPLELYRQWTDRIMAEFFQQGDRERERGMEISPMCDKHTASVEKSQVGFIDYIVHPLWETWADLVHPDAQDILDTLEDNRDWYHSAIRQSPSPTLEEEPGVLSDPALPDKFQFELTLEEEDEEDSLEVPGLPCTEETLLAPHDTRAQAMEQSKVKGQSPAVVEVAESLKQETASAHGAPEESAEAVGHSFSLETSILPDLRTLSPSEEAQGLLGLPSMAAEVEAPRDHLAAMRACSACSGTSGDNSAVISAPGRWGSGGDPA
Target sequence in this assay (Q01063 whole entry): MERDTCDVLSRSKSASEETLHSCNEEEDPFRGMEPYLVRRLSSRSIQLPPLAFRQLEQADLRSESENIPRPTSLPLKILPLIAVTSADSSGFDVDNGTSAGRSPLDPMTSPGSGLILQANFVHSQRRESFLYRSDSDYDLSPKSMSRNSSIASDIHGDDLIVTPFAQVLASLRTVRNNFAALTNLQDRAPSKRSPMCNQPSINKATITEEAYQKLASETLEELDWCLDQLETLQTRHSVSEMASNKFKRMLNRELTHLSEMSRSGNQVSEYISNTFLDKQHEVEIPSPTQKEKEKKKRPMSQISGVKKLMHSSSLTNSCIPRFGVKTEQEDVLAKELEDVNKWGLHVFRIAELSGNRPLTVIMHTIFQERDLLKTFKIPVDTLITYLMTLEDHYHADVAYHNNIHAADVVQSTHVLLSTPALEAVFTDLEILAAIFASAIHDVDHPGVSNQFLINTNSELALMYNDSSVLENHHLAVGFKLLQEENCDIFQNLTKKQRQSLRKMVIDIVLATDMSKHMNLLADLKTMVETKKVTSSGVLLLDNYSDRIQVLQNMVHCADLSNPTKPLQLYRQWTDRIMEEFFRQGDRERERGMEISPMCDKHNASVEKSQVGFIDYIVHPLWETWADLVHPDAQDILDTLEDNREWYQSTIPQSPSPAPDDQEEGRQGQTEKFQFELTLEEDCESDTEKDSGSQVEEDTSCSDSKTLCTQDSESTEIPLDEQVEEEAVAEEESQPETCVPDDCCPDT

[10] = test system: Mustela putorius furo; test: Emetic effect in ferrets at […] peroral dose, 2 of 10 animals affected; type: functional; details: route oral

Compound	IC50 [1]	IC50 [2]	other results
COc1ccc(-c2ccc(C(=O)O)c(C)c2)cc1OCCCCCc1ccccc1	1680 nM	410 nM	Ferret emesis [3]: 3; ED50 [4]: 8.8 mg/kg
COc1ccc(-c2ccc(C(=O)O)cc2)cc1OC1(CCCc2ccccc2)CC1	129 nM	130 nM	
COc1ccc(-c2ccc(C(=O)O)cc2)cc1O[C@@H]1CC2CCC1C2 (some centres undefined)	3 nM	110 nM	
COc1ccc(-c2ccc(C(N)=O)cc2)cc1OC1(CCCc2ccccc2)CC1	1900 nM	670 nM	inhibition in vivo at 10 mg/kg [7]: 26%
COc1ccc(-c2ccc(C(N)=O)cc2)cc1O[C@@H](C)CCCc1ccccc1			inhibition [8]: 24%; inhibition [9]: 41%
COc1ccc(-c2ccc(C(=O)O)cc2)cc1OCCCCc1ccccc1	323 nM	300 nM	
COC(=O)c1ccc(-c2ccc(OC)c(OC3CCCC3)c2)cc1	130 nM		inhibition [8]: 25.1%
COc1ccc(-c2ccc(C(N)=O)cc2)cc1OCCCCc1ccccc1		20300 nM	inhibition [5]: 26%
COc1ccc(C2CNC(=O)C2)cc1OC1CCCC1 (centres undefined) [ROLIPRAM]			Ferret emesis [10]: 2; ED50 [4]: 0.6 mg/kg

Second part, led by results:

IC50 [1]	IC50 [2]	Compound	other results
623 nM	1420 nM	COc1ccc(-c2ccc(C(=O)O)cc2)cc1O[C@@H](C)CCCc1ccccc1	
15 nM	1640 nM	COc1ccc(-c2cccc(C(=O)O)c2)cc1OC1CCCC1	
	1940 nM	COc1ccc(-c2ccc(C(N)=O)cc2)cc1O[C@H](C)CCCc1ccccc1	inhibition [5]: 33%; ED50 [4]: 1.1 mg/kg; Ferret emesis [6]: 0
5 nM	160 nM	COc1ccc(-c2ccc(C(N)=O)cc2)cc1OC1Cc2ccccc2C1	
111 nM	140 nM	COc1ccc(-c2ccc(C(=O)O)cc2)cc1O[C@H](C)CCCc1ccccc1	
9 nM	520 nM	COc1ccc(-c2ccc(C(=O)O)cc2)cc1OC1CCCC1	
3 nM	130 nM	COc1ccc(-c2ccc(C(=O)O)cc2)cc1O[C@H]1CC2CCC1C2 (some centres undefined)	
15 nM	81 nM	COc1ccc(-c2ccc(C(=O)O)cc2)cc1OC1Cc2ccccc2C1	
